In ChEMBL document CHEMBL3745596, “Chlorophenoxy aminoalkyl derivatives as histamine H(3)R ligands and antiseizure agents” (Bioorg Med Chem, 2016):
The source made the active and inactive calls.

Experiments:
Mus musculus [1] = assay: Anticonvulsant activity in CF1 albino mouse assessed as protection against maximal electroshock-induced seizure at 30 mg/kg, ip after 4 hrs; assay type: functional, organism-based
Summary of the method: (§1)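 Male CF-1 mice dosed ip as suspension in 0.5% methylcellulose. Corneal electrodes deliver 60 Hz alternating current, 50 mA for […], after a drop of 0.5% tetracaine HCl in 0.9% NaCl per eye. Protection means abolition of hindlimb tonic extension; scored as protected/tested, or ED50 with 95% confidence interval.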

Mus musculus [2] = assay: Anticonvulsant activity in CF1 albino mouse assessed as protection against subcutaneous pentetrazole-induced seizure at 30 mg/kg, ip after 0.5 hrs; assay type: functional, organism-based
Summary of the method: (§2)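 Male CF-1 mice, ip in 0.5% methylcellulose; pentetrazole at CD97 (85 mg/kg) injected subcutaneously in a loose fold of neck skin. Observed 30 min; absence of even a threshold seizure (single clonic spasm lasting at least 5 s) counted as protection. Scored protected/tested, or ED50.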

Rattus norvegicus [3] = assay: Neurotoxicity in Sprague-Dawley rat at 30 mg/kg, ip after 0.25 hrs by rotarod test; assay type: toxicity, organism-based; settings: in vivo
Summary of the method: (§3)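 Male Sprague–Dawley rats given compound ip as a suspension in 0.5% methylcellulose, groups of four. Rotarod: 1 inch knurled rod at 6 rpm; three falls within 1 min counts as neurotoxic. Scored as number toxic/number tested at pretreatment times between 0.25 and 4 h, or at the stated time.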

Mus musculus [4] = assay: Anticonvulsant activity in CF1 albino mouse assessed as protection against maximal electroshock-induced seizure at 30 mg/kg, ip after 0.5 hrs; assay type: functional, organism-based; summary of the method: as §1
Mus musculus [5] = assay: Neurotoxicity in CF1 albino mouse at 30 mg/kg, ip after 0.5 hrs by rotarod test; assay type: toxicity, organism-based; settings: in vivo
Summary of the method: (§4)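 Rotarod neurotoxicity in male albino CF-1 mice dosed ip with compound suspended in 0.5% methylcellulose. Animal placed on a 1 inch diameter knurled plastic rod rotating at 6 rpm. Neurotoxicity scored when the animal falls off three times within 1 min. Readout is number of animals toxic/number tested at the stated time after dosing. TD50 with 95% confidence interval from the quantitative study.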

Rattus norvegicus [6] = assay: Anticonvulsant activity in Sprague-Dawley rat assessed as protection against pilocarpine-induced convulsive status epilepticus at 65 mg/kg, ip; assay type: functional, organism-based
Summary of the method: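 Male Sprague Dawley rats (150–180 g) dosed ip, pilocarpine 50 mg/kg ip given; compound dosed immediately at first behavioral Stage 3 seizure or 30 min later. Number protected from Racine Stage 3 or greater seizures recorded.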

Mus musculus [7] = assay: Anticonvulsant activity in CF1 albino mouse assessed as protection against 6 Hz-psychomotor-induced seizure at 50 mg/kg, ip after 1 hr; assay type: functional, organism-based
Summary of the method: (§5)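 Male CF-1 mice, ip suspension in 0.5% methylcellulose. Corneal stimulation 0.2 ms monopolar rectangular pulses at 6 Hz, 32 mA for 3 s via constant-current device; mice without minimal clonic phase seizure counted protected. Groups of four; read at 0.25, 0.5, 1, 2, 4 h; result as protected/tested.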

Mus musculus [8] = assay: Anticonvulsant activity in CF1 albino mouse assessed as protection against maximal electroshock-induced seizure at 100 mg/kg, ip after 0.5 hrs; assay type: functional, organism-based; summary of the method: as §1
Rattus norvegicus [9] = assay: Anticonvulsant activity in Sprague-Dawley rat assessed as protection against maximal electroshock-induced seizure at 30 mg/kg, po; assay type: functional
Mus musculus [10] = assay: Anticonvulsant activity in CF1 albino mouse assessed as protection against subcutaneous pentetrazole-induced seizure at 30 mg/kg, ip after 4 hrs; assay type: functional, organism-based; summary of the method: as §2
Rattus norvegicus [11] = assay: Anticonvulsant activity in Sprague-Dawley rat assessed as protection against maximal electroshock-induced seizure at 30 mg/kg, ip after 4 hrs; assay type: functional, organism-based
Mus musculus [12] = assay: Neurotoxicity in ip dosed CF1 albino mouse after 0.25 hrs by rotarod test; assay type: toxicity, organism-based; settings: in vivo
Summary of the method: as §4, with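 “dosing.” for “dosing. TD50 with 95% confidence interval from the quantitative study.”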

Mus musculus [13] = assay: Neurotoxicity in CF1 albino mouse assessed as unable to grasp rotarod, sedated and myoclonic jerks at 100 mg/kg, ip after 0.5 hrs by rotarod test; assay type: toxicity, organism-based; settings: in vivo
Summary of the method: (§6)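 Rotarod neurotoxicity in male CF-1 mice dosed ip as 0.5% methylcellulose suspension: mouse placed on 1 inch knurled rod rotating at 6 rpm; toxicity when the animal falls off three times within 1 min, with other signs noted. Scored as toxic/tested at 0.5 h and 4 h.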

Rattus norvegicus [14] = assay: Neurotoxicity in Sprague-Dawley rat at 30 mg/kg, ip after 1 hr by rotarod test; assay type: toxicity, organism-based; settings: in vivo; summary of the method: as §3
Mus musculus [15] = assay: Neurotoxicity in CF1 albino mouse at 50 mg/kg, ip after 4 hrs by rotarod test; assay type: toxicity, organism-based; settings: in vivo; summary of the method: as §4
Mus musculus [16] = assay: Neurotoxicity in CF1 albino mouse at 50 mg/kg, ip after 0.25 hrs by rotarod test; assay type: toxicity, organism-based; settings: in vivo; summary of the method: as §4
Mus musculus [17] = assay: Neurotoxicity in CF1 albino mouse at 3 mg/kg, ip after 0.5 hrs by rotarod test; assay type: toxicity, organism-based; settings: in vivo; summary of the method: as §4
Mus musculus [18] = assay: Neurotoxicity in CF1 albino mouse at 30 mg/kg, ip after 4 hrs by rotarod test; assay type: toxicity, organism-based; settings: in vivo; summary of the method: as §4
Mus musculus [19] = assay: Neurotoxicity in CF1 albino mouse at 10 mg/kg, ip after 0.5 hrs by rotarod test; assay type: toxicity, organism-based; settings: in vivo; summary of the method: as §6
Mus musculus [20] = assay: Anticonvulsant activity in CF1 albino mouse assessed as protection against maximal electroshock-induced seizure at 3 mg/kg, ip after 0.5 hrs; assay type: functional, organism-based; summary of the method: as §1
Rattus norvegicus [21] = assay: Neurotoxicity in Sprague-Dawley rat at 30 mg/kg, ip after 4 hrs by rotarod test; assay type: toxicity, organism-based; settings: in vivo; summary of the method: as §3
Mus musculus [22] = assay: Anticonvulsant activity in CF1 albino mouse temporal lobe epilepsy model at 30 mg/kg, ip; assay type: functional, organism-based
Summary of the method: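 Adult male CF1 mice corneal-kindled to 5 consecutive secondarily generalized seizures (Racine stage 4 or 5). Four fully kindled mice dosed ip and tested 0.5 h later; seizure score below 3 counted protected.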

Mus musculus [23] = assay: Anticonvulsant activity in CF1 albino mouse assessed as protection against 6 Hz-psychomotor-induced seizure at 50 mg/kg, ip after 4 hrs; assay type: functional, organism-based; summary of the method: as §5
Mus musculus [24] = assay: Neurotoxicity in CF1 albino mouse at 50 mg/kg, ip after 0.5 hrs by rotarod test; assay type: toxicity, organism-based; settings: in vivo; summary of the method: as §4
Rattus norvegicus [25] = assay: Anticonvulsant activity in ip dosed Sprague-Dawley rat assessed as protection against subcutaneous pentetrazole-induced seizure after 0.25 hrs; assay type: functional
Mus musculus [26] = assay: Anticonvulsant activity in CF1 albino mouse assessed as protection against maximal electroshock-induced seizure at 10 mg/kg, ip after 0.5 hrs; assay type: functional, organism-based; summary of the method: as §1
Mus musculus [27] = assay: Neurotoxicity in CF1 albino mouse at 50 mg/kg, ip after 1 hr by rotarod test; assay type: toxicity, organism-based; settings: in vivo; summary of the method: as §4
Mus musculus [28] = assay: Neurotoxicity in CF1 albino mouse assessed as death at 300 mg/kg, ip after 0.5 hrs by rotarod test; assay type: toxicity, organism-based; settings: in vivo
Summary of the method: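 Male albino CF-1 mice dosed ip with compound suspended in 0.5% methylcellulose, then placed on a 1-inch knurled plastic rod turning at 6 rpm. A fall three times within 1 min counted as neurotoxicity. Observations were made at 0.5 h and 4 h after dosing. Result given as animals showing toxicity per animals tested, with the kind of toxicity recorded.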

Mus musculus [29] = assay: Anticonvulsant activity in CF1 albino mouse assessed as protection against 6 Hz-psychomotor-induced seizure at 50 mg/kg, ip after 2 hrs; assay type: functional, organism-based; summary of the method: as §5
Rattus norvegicus [30] = assay: Anticonvulsant activity in ip dosed Sprague-Dawley rat assessed as protection against maximal electroshock-induced seizure after 0.25 hrs; assay type: functional
Mus musculus [31] = assay: Anticonvulsant activity in CF1 albino mouse assessed as protection against 6 Hz-psychomotor-induced seizure at 50 mg/kg, ip after 0.25 hrs; assay type: functional, organism-based; summary of the method: as §5
Rattus norvegicus [32] = assay: Protective index, ratio of TD50 for ip dosed Sprague-Dawley rat to ED50 for ip dosed Sprague-Dawley rat assessed as protection against maximal electroshock-induced seizure after 0.5 hrs; assay type: functional
Summary of the method: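 PI = TD50/ED50. Male CF-1 mice or male Sprague–Dawley rats given compound ip as 0.5% methylcellulose suspension. MES: 60 Hz corneal current, 50 mA mice or 150 mA rats, for […] after tetracaine eye drops; protection is abolition of hindlimb tonic extension.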

Mus musculus [33] = assay: Neurotoxicity in CF1 albino mouse at 45 mg/kg, ip after 0.25 to 0.5 hrs by rotarod test; assay type: toxicity, organism-based; settings: in vivo; summary of the method: as §4
Rattus norvegicus [34] = assay: Neurotoxicity in Sprague-Dawley rat at 30 mg/kg, ip after 0.5 hrs by rotarod test; assay type: toxicity, organism-based; settings: in vivo; summary of the method: as §3
Mus musculus [35] = assay: Neurotoxicity in CF1 albino mouse at 50 mg/kg, ip after 2 hrs by rotarod test; assay type: toxicity, organism-based; settings: in vivo; summary of the method: as §4
[36] = Neuroprotective activity in hippocampal slice (unknown origin) assessed as protection against kainic acid-induced cell death using propidium iodide staining; assay type: functional; settings: Hippocampus
Summary of the method: (§7)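 Organotypic hippocampal slice cultures exposed to NMDA or kainic acid alone or with compound; propidium iodide in all wells; PI fluorescence intensity of slices, proportional to cell death, compared with excitotoxin-only slices; qualitative.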

[37] = Neuroprotective activity in hippocampal slice (unknown origin) assessed as protection against NMDA-induced cell death using propidium iodide staining; assay type: functional; settings: Hippocampus; summary of the method: as §7
Mus musculus [38] = assay: Neurotoxicity in CF1 albino mouse at 100 mg/kg, ip after 4 hrs by rotarod test; assay type: toxicity, organism-based; settings: in vivo; summary of the method: as §4
Mus musculus [39] = assay: Neurotoxicity in CF1 albino mouse at 300 mg/kg, ip after 4 hrs by rotarod test; assay type: toxicity, organism-based; settings: in vivo; summary of the method: as §4
Histamine H3 receptor = Histamine H3 receptor (Homo sapiens, UniProt Q9Y5N1); assay: Displacement of [3H]-Nalpha-methylhistamine from human recombinant histamine H3 receptor expressed in HEK293 cells after 90 mins; assay type: cell-based
Rattus norvegicus [40] = assay: Neurotoxicity in Sprague-Dawley rat at 30 mg/kg, ip after 2 hrs by rotarod test; assay type: toxicity, organism-based; settings: in vivo; summary of the method: as §3

Sequence of Histamine H3 receptor (Q9Y5N1 whole entry): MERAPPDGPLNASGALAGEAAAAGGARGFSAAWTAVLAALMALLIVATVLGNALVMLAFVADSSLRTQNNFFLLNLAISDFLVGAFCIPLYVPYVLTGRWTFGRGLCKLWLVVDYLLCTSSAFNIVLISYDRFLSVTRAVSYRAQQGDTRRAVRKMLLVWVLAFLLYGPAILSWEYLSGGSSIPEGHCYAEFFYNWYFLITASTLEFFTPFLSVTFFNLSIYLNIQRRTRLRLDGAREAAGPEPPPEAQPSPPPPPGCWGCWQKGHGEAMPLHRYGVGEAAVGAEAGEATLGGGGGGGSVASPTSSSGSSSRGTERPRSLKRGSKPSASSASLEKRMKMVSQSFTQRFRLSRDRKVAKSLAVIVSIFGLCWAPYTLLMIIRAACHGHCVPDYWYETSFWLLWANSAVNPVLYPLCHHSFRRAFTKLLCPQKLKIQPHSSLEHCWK

Clc1ccc(OCCCCCCN2CCCCCC2)cc1.O=C(O)C(=O)O
Activity (Mus musculus [1]): inactive | Activity (Mus musculus [2]): inactive | Activity (Rattus norvegicus [3]): Non-toxic | Activity (Mus musculus [4]): Active | Activity (Mus musculus [5]): Non-toxic | Activity (Rattus norvegicus [6]): Active | Activity (Mus musculus [7]): inactive | Activity (Mus musculus [8]): Active | Activity (Rattus norvegicus [9]): 25% | Activity (Mus musculus [10]): inactive | Activity (Rattus norvegicus [11]): inactive | TD50 (median neurotoxic dose) (Mus musculus [12]): 36.2 mg/kg | Activity (Mus musculus [13]): Toxic | Activity (Rattus norvegicus [14]): Non-toxic | Activity (Mus musculus [15]): Non-toxic | Activity (Mus musculus [16]): Non-toxic | Activity (Mus musculus [17]): Non-toxic | Activity (Mus musculus [18]): Non-toxic | Activity (Mus musculus [19]): Non-toxic | Activity (Mus musculus [20]): inactive | Activity (Rattus norvegicus [21]): Non-toxic | Activity (Mus musculus [22]): inactive | Activity (Mus musculus [23]): inactive | Activity (Mus musculus [24]): Non-toxic | ED50 (Rattus norvegicus [25]): > 47 mg/kg | Activity (Mus musculus [26]): inactive | Activity (Mus musculus [27]): Non-toxic | Activity (Mus musculus [28]): Toxic | Activity (Mus musculus [29]): inactive | ED50 (Rattus norvegicus [30]): 14 mg/kg | Activity (Mus musculus [31]): inactive | Ratio TD50/ED50 (Rattus norvegicus [32]): 3.2 | Activity (Mus musculus [33]): Toxic | Activity (Rattus norvegicus [34]): Non-toxic | Activity (Mus musculus [35]): Non-toxic | Activity [36]: inactive | Activity [37]: inactive | Activity (Mus musculus [38]): Non-toxic | Activity (Mus musculus [39]): Non-toxic | Ki (Histamine H3 receptor): 237 nM | Activity (Rattus norvegicus [40]): Non-toxic
